Measured values from ChEMBL document CHEMBL1127046, “Antitumor agents. 3. Synthesis and biological activity of 4 beta-alkyl derivatives containing hydroxy, amino, and amido groups of 4'-O-demethyl-4-desoxypodophyllotoxin as antitumor agents” (J Med Chem, 1993).
pIC50: −log10 of the molar value.

Assays:
ACHN = assay: Inhibition of growth of renal cancer ACHN cell line; format: functional; details: Homo sapiens, read-out: ED50 (the source's name)
Method in brief: (§1)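 Human tumour cell lines plated and grown 24 h in a CO2 incubator, then exposed to compound for 96 or 4 h. Cells counted by hemocytometer. IC50 is the concentration giving 50% reduction in cell number versus untreated control.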

A549 = assay: Inhibition of growth of lung non-small cell carcinoma A-549 cell line; format: functional; details: Homo sapiens, read-out: ED50 (the source's name)
Method in brief: (§2)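 Cells were seeded and cultured for 24 h, then exposed to drug for 96 or 4 h. Cells were counted by hemocytometer. IC50 is the concentration giving a 50% reduction in cell number relative to control.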

[1] = Inhibition of growth of colon carcinoma COLO 2-1 cell line; format: functional; details: Homo sapiens, read-out: ED50 (the source's name); method in brief: as §2
COLO 320DM = assay: Inhibition of growth of colon carcinoma COLO 320DM cell line; format: functional; details: Homo sapiens, read-out: ED50 (the source's name); method in brief: as §2
Homo sapiens = species: Homo sapiens; assay: Inhibition of growth of hepatoma HLE cell line; format: functional; details: read-out: ED50 (the source's name); method in brief: as §2
[2] = Inhibition of growth of renal cancer G-402 cell line; format: functional; details: Homo sapiens, read-out: ED50 (the source's name); method in brief: as §1
[3] = Inhibition of growth of hepatoma HLF cell line; format: functional; details: Homo sapiens, read-out: ED50 (the source's name); method in brief: as §2
L1210 [4] = assay: The number of mice survived for 30 days at the dose of 1.3 (mg/kg/day); format: functional, Mus musculus
L1210 [5] = assay: Antitumor activity in vivo expressed as the percentage increase in life span at the dose of 1.3 (mg/kg/day); format: functional, Mus musculus
[6] = test system: Lewis lung carcinoma cell line; assay: Increased life span at the lewis lung dose of 0.25 (mg/kg/day); format: functional, Mus musculus
[7] = test system: Lewis lung carcinoma cell line; assay: Increased life span at the lewis lung dose of 0.44 (mg/kg/day); format: functional, Mus musculus
[8] = test system: Lewis lung carcinoma cell line; assay: Increased life span at the lewis lung dose of 0.77 (mg/kg/day); format: functional, Mus musculus
[9] = test system: Lewis lung carcinoma cell line; assay: Increased life span at the lewis lung dose of 1.3 (mg/kg/day); format: functional, Mus musculus
[10] = test system: Lewis lung carcinoma cell line; assay: Mean body weight change after inoculation of 3.2 x 10 e 5 cells iv and administration of compounds iv from days 1-5 at the dose of 0.25 (mg/kg/day); format: functional, Mus musculus
Method in brief: (§3)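 Male BDF1 mice (5 weeks) given 3.2 x 10^5 Lewis lung carcinoma cells iv on day 0, then dosed iv on days 1–5. Seven mice per group, 14 controls. Mean body weight change (g) taken from day 0 to day 6.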

[11] = test system: Lewis lung carcinoma cell line; assay: Mean body weight change after inoculation of 3.2 x 10 e 5 cells iv and administration of compounds iv from days 1-5 at the dose of 0.44 (mg/kg/day); format: functional, Mus musculus; method in brief: as §3
[12] = test system: Lewis lung carcinoma cell line; assay: Mean body weight change after inoculation of 3.2 x 10 e 5 cells iv and administration of compounds iv from days 1-5 at the dose of 0.77 (mg/kg/day); format: functional, Mus musculus; method in brief: as §3
[13] = test system: Lewis lung carcinoma cell line; assay: Mean body weight change after inoculation of 3.2 x 10 e 5 cells iv and administration of compounds iv from days 1-5 at the dose of 1.3 (mg/kg/day); format: functional, Mus musculus; method in brief: as §3
P388 [14] = assay: Cytotoxicity against P388 leukemia; format: functional, cell-based; details: Mus musculus
P388 [15] = assay: Antitumor activity in vivo expressed as the percentage increase in life span at the P388 dose of 0.4 (mg/kg/day); format: functional, Mus musculus
Method in brief: (§4)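 P388 leukaemia, 1 × 10^6 cells given sc to male CDF1 mice (5 weeks old) on day 0. Drug was dosed iv on days 1–5 in saline with 3.5% DMSO and 6.5% Tween 80. Groups had 7 mice; controls had 10. ILS was calculated from mean survival time of treated versus control mice, excluding 30-day survivors.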

P388 [16] = assay: Antitumor activity in vivo expressed as the percentage increase in life span at the P388 dose of 0.8 (mg/kg/day); format: functional, Mus musculus; method in brief: as §4
P388 [17] = assay: Antitumor activity in vivo expressed as the percentage increase in life span at the P388 dose of 0.3 (mg/kg/day); format: functional, Mus musculus; method in brief: as §4
[18] = Inhibition of growth of lung non-small cell carcinoma PC-7 cell line; format: functional; details: Homo sapiens, read-out: ED50 (the source's name); method in brief: as §2
[19] = Inhibition of growth of lung small cell carcinoma RERF-LC-MA cell line; format: functional; details: Homo sapiens; read-out: ED50 (the source's name); method in brief: as §2
SBC-3 = assay: Inhibition of growth of lung small cell carcinoma SBC-3 cell line; format: functional; details: Homo sapiens, read-out: ED50 (the source's name); method in brief: as §1
[20] = Inhibition of DNA topoisomerase II from rat liver measured as 50% reduction in the amount of minicircle DNA relative to the control
Tubulin = Tubulin (Bos taurus, UniProt Q6B856+Q862L2+Q862F3); assay: Drug concentration needed to produce a 50% reduction of bovine brain tubulin polymerization relative to the control
[21] = test system: Lewis lung carcinoma cell line; assay: Percentage inhibition of tumor growth at the lewis lung dose of 0.3 (mg/kg/ day); format: functional, Mus musculus
Method in brief: (§5)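 Lewis lung carcinoma fragments (2 mm3) implanted sc into male BDF1 mice (5 weeks) on day 0. Compound given iv on days 4–8, in saline or saline with 3.5% DMSO and 6.5% Tween 80. Seven mice per group, 10 controls. Percent inhibition from mean tumour weight versus control on day 17; p<0.05, 0.01 or 0.001 versus control.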

[22] = test system: Lewis lung carcinoma cell line; assay: Percentage inhibition of tumor growth at the lewis lung dose of 1.3 (mg/kg/ day); (p<0001); format: functional, Mus musculus; method in brief: as §5
[23] = test system: Lewis lung carcinoma cell line; assay: Percentage inhibition of tumor growth at the lewis lung dose of 2.3 (mg/kg/ day); (p<0001); format: functional, Mus musculus; method in brief: as §5
L1210 [24] = assay: The number of mice survived for 30 days at the dose of 2.5 (mg/kg/day); format: functional, Mus musculus
L1210 [25] = assay: Antitumor activity in vivo expressed as the percentage increase in life span at the dose of 2.5 (mg/kg/day); format: functional, Mus musculus
[26] = test system: Lewis lung carcinoma cell line; assay: Antitumor activity in vivo expressed as the percentage increase in life span at the lewis lung dose of 0.77 (mg/kg/day); format: functional, Mus musculus
[27] = test system: Lewis lung carcinoma cell line; assay: Antitumor activity in vivo expressed as the percentage increase in life span at the lewis lung dose of 1.3 (mg/kg/day); format: functional, Mus musculus
[28] = test system: Lewis lung carcinoma cell line; assay: Antitumor activity in vivo expressed as the percentage increase in life span at the lewis lung dose of 2.3 (mg/kg/day); format: functional, Mus musculus
[29] = test system: Lewis lung carcinoma cell line; assay: Antitumor activity in vivo expressed as the percentage increase in life span at the lewis lung dose of 4 (mg/kg/day); format: functional, Mus musculus
[30] = test system: Lewis lung carcinoma cell line; assay: Mean body weight change after inoculation of 3.2 x 10 e 5 cells iv and administration of compounds iv from days 1-5 at the dose of 2.3 (mg/kg/day); format: functional, Mus musculus; method in brief: as §3
[31] = test system: Lewis lung carcinoma cell line; assay: Percentage inhibition of tumor growth at the dose of 2.3 (mg/kg/ day); format: functional, Mus musculus; method in brief: as §5
[32] = test system: Lewis lung carcinoma cell line; assay: Percentage inhibition of tumor growth at the dose of 4 (mg/kg/ day); format: functional, Mus musculus; method in brief: as §5
[33] = test system: Lewis lung carcinoma cell line; assay: Mean body weight change after inoculation of 3.2 x 10 e 5 cells iv and administration of compounds iv from days 1-5 at the dose of 4 (mg/kg/day); format: functional, Mus musculus; method in brief: as §3
P388 [34] = assay: Increased life span at the P388 dose of 0.8 (mg/kg/day); format: functional, Mus musculus; method in brief: as §4
P388 [35] = assay: Increased life span at the P388 dose of 1.3 (mg/kg/day); format: functional, Mus musculus; method in brief: as §4
P388 [36] = assay: Increased life span at the P388 dose of 2.3 (mg/kg/day); format: functional, Mus musculus; method in brief: as §4

Row | SMILES | EC50 (ACHN) | EC50 (A549) | EC50 [1] | EC50 (COLO 320DM) | EC50 (Homo sapiens) | EC50 [2] | EC50 [3] | bwc [12] | bwc [13] | pIC50 (P388 [14]) | EC50 [18] | EC50 [19] | EC50 (SBC-3) | pIC50 [20] | IC50 (Tubulin) | other results
1 | COc1cc([C@@H]2c3cc4c(cc3[C@@H](CCN3CCN(C)CC3)C3COC(=O)[C@@H]32)OCO4)cc(OC)c1O.Cl.Cl (some centres not stated) | 2 mg/L | 0.76 mg/L | 9.3 mg/L | 0.99 mg/L | 0.13 mg/L | 0.25 mg/L | 1.6 mg/L | -0.9 g | -3.3 g | 8.52 | 2.9 mg/L | 5.8 mg/L | 0.28 mg/L | 4.47 | > 132 µM | Survivors (L1210 [4]): 1; ILS max (L1210 [5]): 140%; ILS max [6]: 24%; ILS max [7]: 67%; ILS max [8]: 91%; ILS max [9]: 127%; bwc [10]: 0.9 g; bwc [11]: 0.3 g; ILS max (P388 [15]): 112%; ILS max (P388 [16]): 182%; ILS max (P388 [17]): 67%; Inhibition [21]: 37%; Inhibition [22]: 81%; Inhibition [23]: 96%
2 | COc1cc([C@@H]2c3cc4c(cc3[C@@H](CCN(C)CCN(C)C)C3COC(=O)[C@@H]32)OCO4)cc(OC)c1O.Cl.Cl (some centres not stated) | 2 mg/L | 0.82 mg/L | 13 mg/L | 2 mg/L | 0.23 mg/L | 0.33 mg/L | 2.8 mg/L | 0.44 g | 0.2 g | 9.00 | 3.5 mg/L | 14 mg/L | 0.41 mg/L | 4.49 | > 99 µM | Survivors (L1210 [24]): 6; ILS max (L1210 [25]): 103%; ILS max [26]: 38%; ILS max [27]: 72%; ILS max [28]: 90%; ILS max [29]: 209%; bwc [30]: -0.7 g; Inhibition [31]: 51%; Inhibition [32]: 95%; bwc [33]: -2.9 g; ILS max (P388 [34]): 116%; ILS max (P388 [35]): 196%; ILS max (P388 [36]): 236%
